Assay results as given in PMC9592562 (Research and Practice in Thrombosis and Haemostasis, 2022).

Columns and labels:
[1] = tested on: aPL from pool of plasma from 11 human patients; assay: surface plasmon resonance, aPL over immobilized biotinylated peptide; type: binding; settings: shape of stabilization curves; Figures 3C, 3D, 4E
aPL pool = assay: custom immunoassay; type: binding, human; settings: coated on plate (10 μg/ml); aPL pool 1/10 dilution; n = 9
[2] = tested on: aPL pool sera / IIa‐8.0‐biot‐2x; assay: inhibition of aPL binding to IIa‐8.0‐biot‐2x ELISA; type: biochemical, human; settings: preincubation 90 min, room temperature; 1, 10 and 100 μg/ml; n = 3–4; Figure 7A
How it was run: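 Pooled plasma from 11 APS patients (aPL pool sera) was preincubated for 90 min at room temperature with increasing concentrations (1, 10, 100) of monomeric peptide. It was then run in the anti-β2GP1 IgG ELISA on streptavidin-coated plates bearing the biotinylated dimeric peptide. Bound IgG was detected with anti-human secondary antibody (IRDye800CW or HRP) as fluorescence (AU) or A405. Mean ± SEM, n = 3–4.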

Sequence	sustained interaction / stability of binding with aPL [1]	ability to interact with aPL compared with β2GP1 (aPL pool)	inhibition of aPL binding to IIa‐8.0‐biot‐2x, monomeric peptide [2]
VSRGGMRKKKKPLTG [Ib‐1‐biot]	neither R39‐R43‐biot nor Ib‐1‐biot have sustained interaction with aPL		
VSRGGMRKFICPLTG [R39‐R43]		same ability to interact with aPL than β2GP1	failed to significantly inhibit
